Experimental data from paper PMC10548181 (RSC Advances, 2023).

Legend:
[1] = tested on: MCF-7 (human breast adenocarcinoma); assay: MTT anti-proliferative assay on MCF-7; type: cell-based; conditions: MCF7, 48 h, read-out: IC50 (μM) ± SD MCF-7, MTT, 48 h, MCF-7
Outline: (§1)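 Cells grown at 37 °C in humidified 5% CO2 and seeded at 5 × 10^4 per well. Exposed 48 h at 37 °C to a concentration series of test compound, or doxorubicin as positive control, in serum-free medium with DMSO. MTT solution (2.5 mg ml−1) added for 4 h, formazan dissolved in DMSO, absorbance read at 590 nm. Viability taken as percent of untreated control; technical triplicate, three biological replicates, mean ± SD; IC50 by probit analysis.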

[2] = tested on: HCT-116 (human colorectal carcinoma); assay: MTT anti-proliferative assay on HCT-116; type: cell-based; conditions: HCT-116, 48 h, read-out: IC50 (μM) ± SD HCT-116
Outline: as §1

[3] = tested on: human liver carcinoma (HepG-2); assay: MTT anti-proliferative assay on HepG-2; type: cell-based; conditions: HepG2, 48 h, read-out: IC50 (μM) ± SD HepG-2, MTT, 48 h, HepG-2
Outline: as §1

[4] = target: EGFR (Homo sapiens, UniProt P00533); assay: In vitro EGFR kinase activity assay; type: biochemical
Sequence of EGFR (P00533 25-1210): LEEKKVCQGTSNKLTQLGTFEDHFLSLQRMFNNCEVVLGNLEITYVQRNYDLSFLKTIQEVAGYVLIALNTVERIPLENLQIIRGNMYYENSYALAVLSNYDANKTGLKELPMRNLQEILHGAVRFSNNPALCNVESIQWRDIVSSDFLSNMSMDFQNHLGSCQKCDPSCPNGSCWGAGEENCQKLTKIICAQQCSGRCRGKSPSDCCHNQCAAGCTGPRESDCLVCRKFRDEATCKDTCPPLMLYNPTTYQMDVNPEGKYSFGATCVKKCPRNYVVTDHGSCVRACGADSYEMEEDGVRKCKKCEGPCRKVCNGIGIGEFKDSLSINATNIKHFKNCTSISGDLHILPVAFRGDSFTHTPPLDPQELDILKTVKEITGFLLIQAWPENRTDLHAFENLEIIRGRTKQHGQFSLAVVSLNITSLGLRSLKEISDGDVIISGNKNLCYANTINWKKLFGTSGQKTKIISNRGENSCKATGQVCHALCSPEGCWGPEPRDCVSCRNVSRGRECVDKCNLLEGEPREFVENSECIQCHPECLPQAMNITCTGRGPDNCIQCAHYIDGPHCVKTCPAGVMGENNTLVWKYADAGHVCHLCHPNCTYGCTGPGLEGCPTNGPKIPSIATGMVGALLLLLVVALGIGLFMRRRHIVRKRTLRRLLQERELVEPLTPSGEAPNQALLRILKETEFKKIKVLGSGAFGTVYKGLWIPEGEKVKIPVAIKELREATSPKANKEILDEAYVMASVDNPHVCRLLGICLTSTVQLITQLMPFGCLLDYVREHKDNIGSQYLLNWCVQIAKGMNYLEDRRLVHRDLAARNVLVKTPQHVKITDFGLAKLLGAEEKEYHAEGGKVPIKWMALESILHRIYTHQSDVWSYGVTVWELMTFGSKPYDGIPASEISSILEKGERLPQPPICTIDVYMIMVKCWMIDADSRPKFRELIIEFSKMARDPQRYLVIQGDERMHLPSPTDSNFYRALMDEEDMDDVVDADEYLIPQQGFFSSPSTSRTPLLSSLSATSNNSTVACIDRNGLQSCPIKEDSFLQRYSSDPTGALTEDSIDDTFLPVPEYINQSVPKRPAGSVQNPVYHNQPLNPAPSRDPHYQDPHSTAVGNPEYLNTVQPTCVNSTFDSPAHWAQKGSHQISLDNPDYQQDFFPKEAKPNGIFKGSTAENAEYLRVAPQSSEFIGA

[5] = target: mTOR (Homo sapiens, UniProt P42345); assay: In vitro m-TOR activity assay; type: biochemical
[6] = target: PI3Kβ (p110β/p85α) (Homo sapiens, UniProt P42338); assay: In vitro PI3K activity assay; type: biochemical
Sequence of PI3Kβ (p110β/p85α) (P42338 whole entry): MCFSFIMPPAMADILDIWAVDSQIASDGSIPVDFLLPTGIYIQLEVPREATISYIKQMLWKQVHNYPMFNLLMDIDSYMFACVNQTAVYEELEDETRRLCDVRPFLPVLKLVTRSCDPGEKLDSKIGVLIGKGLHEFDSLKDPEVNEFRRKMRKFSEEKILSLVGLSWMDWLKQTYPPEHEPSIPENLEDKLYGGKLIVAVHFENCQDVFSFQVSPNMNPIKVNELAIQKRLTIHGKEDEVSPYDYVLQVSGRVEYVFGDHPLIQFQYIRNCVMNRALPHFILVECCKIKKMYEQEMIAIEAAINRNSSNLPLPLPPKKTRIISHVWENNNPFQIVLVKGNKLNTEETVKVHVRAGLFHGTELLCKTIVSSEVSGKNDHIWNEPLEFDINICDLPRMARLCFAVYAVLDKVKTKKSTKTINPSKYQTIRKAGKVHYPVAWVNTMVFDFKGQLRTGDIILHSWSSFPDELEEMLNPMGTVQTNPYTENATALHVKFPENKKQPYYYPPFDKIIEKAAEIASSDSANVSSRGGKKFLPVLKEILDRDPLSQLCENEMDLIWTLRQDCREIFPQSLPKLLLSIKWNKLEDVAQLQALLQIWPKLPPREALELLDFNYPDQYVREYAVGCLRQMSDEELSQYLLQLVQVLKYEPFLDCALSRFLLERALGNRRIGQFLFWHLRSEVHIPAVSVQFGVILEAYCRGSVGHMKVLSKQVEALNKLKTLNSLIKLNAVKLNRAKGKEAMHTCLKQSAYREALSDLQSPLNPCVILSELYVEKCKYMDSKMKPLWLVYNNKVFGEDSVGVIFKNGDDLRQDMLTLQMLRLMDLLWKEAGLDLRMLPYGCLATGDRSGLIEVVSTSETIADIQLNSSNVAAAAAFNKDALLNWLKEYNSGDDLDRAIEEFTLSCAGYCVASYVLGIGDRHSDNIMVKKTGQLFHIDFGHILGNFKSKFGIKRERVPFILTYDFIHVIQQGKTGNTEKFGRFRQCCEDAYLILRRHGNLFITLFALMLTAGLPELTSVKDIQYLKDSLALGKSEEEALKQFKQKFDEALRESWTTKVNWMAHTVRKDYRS
Sequence of PI3Kβ (p110β/p85α) (P27986 whole entry partner): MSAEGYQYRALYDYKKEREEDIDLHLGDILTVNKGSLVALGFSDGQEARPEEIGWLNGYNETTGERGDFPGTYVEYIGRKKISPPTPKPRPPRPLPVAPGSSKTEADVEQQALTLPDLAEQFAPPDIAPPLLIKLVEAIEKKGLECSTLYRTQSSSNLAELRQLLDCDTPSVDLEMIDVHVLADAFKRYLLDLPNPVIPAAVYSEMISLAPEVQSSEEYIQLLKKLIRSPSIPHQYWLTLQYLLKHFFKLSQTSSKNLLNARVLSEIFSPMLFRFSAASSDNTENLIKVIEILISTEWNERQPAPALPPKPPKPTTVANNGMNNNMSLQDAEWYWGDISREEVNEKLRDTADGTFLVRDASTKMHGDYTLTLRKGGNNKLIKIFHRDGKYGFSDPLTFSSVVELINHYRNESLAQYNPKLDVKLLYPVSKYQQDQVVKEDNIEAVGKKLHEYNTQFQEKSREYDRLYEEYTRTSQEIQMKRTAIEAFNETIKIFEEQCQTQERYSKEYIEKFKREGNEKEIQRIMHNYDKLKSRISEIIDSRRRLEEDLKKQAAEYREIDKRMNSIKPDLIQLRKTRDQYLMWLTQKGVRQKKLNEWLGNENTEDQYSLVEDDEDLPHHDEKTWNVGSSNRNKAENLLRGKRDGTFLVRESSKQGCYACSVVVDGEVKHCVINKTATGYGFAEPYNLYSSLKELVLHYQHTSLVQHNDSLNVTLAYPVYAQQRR

[7] = tested on: MCF-7 cells; assay: Cell cycle analysis; type: cell-based, human
Outline: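 MCF-7 cells seeded at 8 × 10^4, held overnight at 37 °C with 5% CO2, then treated 48 h with test compound. Pelleted at 300 g for 5 min and fixed in 70% ethanol on ice for 15 min. Flow cytometry run within 1 h of staining.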

[8] = tested on: MCF-7 cells; assay: Apoptosis assay; type: cell-based, human

Row | SMILES | IC50 [1] | IC50 [2] | IC50 [3] | IC50 [4] | IC50 [5] | IC50 [6] | effect on cell cycle progression [7] | effect on apoptosis [8]
1 | CNC(=S)NN=C(C)c1c(O)c2ccccc2oc1=O [Compound 2b, 4-Methyl-1-(1-(4-hydroxy-2-oxo-2H-chromen-3-yl)ethylidene)thiosemicarbazide] | 13.6 ± 1.5 µM | 7.2 ± 0.6 µM | 48.1 ± 3.9 µM | 2.28 ± 0.14 µM | 2.96 ± 0.18 µM | 1.33 ± 0.074 µM |  | 
2 | CC(=NN=c1[nH]c(C)cs1)c1c(O)c2ccccc2oc1=O [Compound 3a, 3-{1-[(4-Methyl-3H-thiazol-2-ylidene)-hydrazono]-ethyl}-4-hydroxy-2H-chromen-2-one] | 34.5 ± 3.6 µM | 32.6 ± 3.1 µM | 42.5 ± 4.1 µM |  |  |  |  | 
3 | CC(=NN=c1scc(C)n1C)c1c(O)c2ccccc2oc1=O [Compound 3b, 3-{1-[(3,4-Dimethyl-3H-thiazol-2-ylidene)-hydrazono]-ethyl}-4-hydroxy-2H-chromen-2-one] | 34.9 ± 3.1 µM | 27.2 ± 2.9 µM | 46.1 ± 3.7 µM |  |  |  |  | 
4 | CCn1c(C)csc1=NN=C(C)c1c(O)c2ccccc2oc1=O [Compound 3c, 3-{1-[(3-Ethyl-4-methyl-3H-thiazol-2-ylidene)-hydrazono]-ethyl}-4-hydroxy-2H-chromen-2-one] | 36.5 ± 4.2 µM | 36.3 ± 3.5 µM | 68.2 ± 5.6 µM |  |  |  |  | 
5 | CC(=O)c1sc(=NN=C(C)c2c(O)c3ccccc3oc2=O)[nH]c1C [Compound 4a, 3-{1-[(5-Acetyl-4-methyl-3H-thiazol-2-ylidene)-hydrazono]-ethyl}-4-hydroxy-2H-chromen-2-one] | 25.6 ± 3.1 µM | 31.4 ± 3.1 µM | 48.8 ± 3.1 µM |  |  |  |  | 
6 | CC(=O)c1sc(=NN=C(C)c2c(O)c3ccccc3oc2=O)n(C)c1C [Compound 4b, 3-{1-[(5-Acetyl-3,4-dimethyl-3H-thiazol-2-ylidene)-hydrazono]-ethyl}-4-hydroxy-2H-chromen-2-one] | 32.7 ± 3.5 µM | 24.3 ± 2.7 µM | 57.1 ± 4.3 µM |  |  |  |  | 
7 | CCn1c(C)c(C(C)=O)sc1=NN=C(C)c1c(O)c2ccccc2oc1=O [Compound 4c, 3-{1-[(5-Acetyl-3-ethyl-4-methyl-3H-thiazol-2-ylidene)-hydrazono]-ethyl}-4-hydroxy-2H-chromen-2-one] | 33.7 ± 3.2 µM | 38.9 ± 3.2 µM | 62.5 ± 3.9 µM |  |  |  |  | 
8 | CC(=NN=c1scc(-c2ccccc2)n1C)c1c(O)c2ccccc2oc1=O [Compound 5b, 3-{1-[(3-Methyl-4-phenyl-3H-thiazol-2-ylidene)-hydrazono]-ethyl}-4-hydroxy-2H-chromen-2-one] | 34.6 ± 2.9 µM | 42.4 ± 4.1 µM | 66.4 ± 5.6 µM |  |  |  |  | 
9 | CCOC(=O)c1sc(=NN=C(C)c2c(O)c3ccccc3oc2=O)[nH]c1C [Compound 6a, 4-Methyl-2-{[1-(4-hydroxy-2-oxo-2H-chromen-3-yl)-ethylidene]-hydrazono}-2,3-dihydro-thiazole-5-carboxylic acid ethyl ester] | 6.4 ± 0.5 µM | 20.4 ± 1.9 µM | 57.2 ± 4.3 µM | 0.184 ± 0.01 µM | 0.719 ± 0.04 µM | 0.131 ± 0.007 µM | cell growth arrest at S phase | increase in the early and late cellular apoptosis
10 | CCOC(=O)c1sc(=NN=C(C)c2c(O)c3ccccc3oc2=O)n(C)c1C [Compound 6b, 3,4-Dimethyl-2-{[1-(4-hydroxy-2-oxo-2H-chromen-3-yl)-ethylidene]-hydrazono}-2,3-dihydro-thiazole-5-carboxylic acid ethyl ester] | 11.2 ± 1.1 µM | 5.9 ± 0.7 µM | 41.4 ± 2.9 µM | 0.563 ± 0.03 µM | 1.45 ± 0.08 µM | 0.361 ± 0.02 µM |  | 
11 | CCOC(=O)c1sc(=NN=C(C)c2c(O)c3ccccc3oc2=O)n(CC)c1C [Compound 6c, 3-Ethyl-4-methyl-2-{[1-(4-hydroxy-2-oxo-2H-chromen-3-yl)-ethylidene]-hydrazono}-2,3-dihydro-thiazole-5-carboxylic acid ethyl ester] | 20.7 ± 2.1 µM | 24.7 ± 1.6 µM | 45.1 ± 4.1 µM |  |  |  |  | 
12 | CC(=NN=C1SCC(=O)N1C)c1c(O)c2ccccc2oc1=O [Compound 7b, 3-Methyl-2-{[1-(4-hydroxy-2-oxo-2H-chromen-3-yl)-ethylidene]-hydrazono}-thiazolidin-4-one] | 32.8 ± 3.5 µM | 41.2 ± 3.9 µM | 65.7 ± 5.1 µM |  |  |  |  | 
13 | CC(=NN=C1NC(=O)C(C)S1)c1c(O)c2ccccc2oc1=O (centres unmarked) [Compound 8a, 5-Methyl-2-{[1-(4-hydroxy-2-oxo-2H-chromen-3-yl)-ethylidene]-hydrazono}-thiazolidin-4-one] | 27.4 ± 1.9 µM | 38.3 ± 4.2 µM | 42.4 ± 3.5 µM |  |  |  |  | 
14 | CC(=NN=C1SC(C)C(=O)N1C)c1c(O)c2ccccc2oc1=O (centres unmarked) [Compound 8b, 3,5-Dimethyl-2-{[1-(4-hydroxy-2-oxo-2H-chromen-3-yl)-ethylidene]-hydrazono}-thiazolidin-4-one] | 26.1 ± 3.5 µM | 44.8 ± 4.5 µM | 67.2 ± 4.9 µM |  |  |  |  | 
15 | CCN1C(=O)C(C)SC1=NN=C(C)c1c(O)c2ccccc2oc1=O (centres unmarked) [Compound 8c, 3-Ethyl-5-methyl-2-{[1-(4-hydroxy-2-oxo-2H-chromen-3-yl)-ethylidene]-hydrazono}-thiazolidin-4-one] | 7.4 ± 0.9 µM | 44.9 ± 4.3 µM | 80.2 ± 5.9 µM |  |  |  |  | 
16 | CC(=NN=c1[nH]c(C)c(N=Nc2ccccc2)s1)c1c(O)c2ccccc2oc1=O [Compound 9a, 3-{1-[(4-Methyl-5-phenylazo-3H-thiazol-2-ylidene)-hydrazono]-ethyl}-4-hydroxy-2H-chromen-2-one] | 33.4 ± 2.8 µM | 33.9 ± 2.8 µM | 71.2 ± 5.1 µM |  |  |  |  | 
17 | CC(=NN=c1sc(N=Nc2ccccc2)c(C)n1C)c1c(O)c2ccccc2oc1=O [Compound 9b, 3-{1-[(3,4-Dimethyl-5-phenylazo-3H-thiazol-2-ylidene)-hydrazono]-ethyl}-4-hydroxy-2H-chromen-2-one] | 32.3 ± 3.5 µM | 37.9 ± 2.5 µM | 64.1 ± 5.5 µM |  |  |  |  | 
18 | CCn1c(C)c(N=Nc2ccccc2)sc1=NN=C(C)c1c(O)c2ccccc2oc1=O [Compound 9c, 3-{1-[(3-Ethyl-4-methyl-5-phenylazo-3H-thiazol-2-ylidene)-hydrazono]-ethyl}-4-hydroxy-2H-chromen-2-one] | 32.8 ± 2.8 µM | 47.2 ± 4.5 µM | 60.9 ± 4.8 µM |  |  |  |  | 
19 | CC(=NN=c1[nH]c(C)c(N=Nc2ccc(C)cc2)s1)c1c(O)c2ccccc2oc1=O [Compound 9d, 3-{1-[(4-Methyl-5-(4-tolyl)azo-3H-thiazol-2-ylidene)-hydrazono]-ethyl}-4-hydroxy-2H-chromen-2-one] | 26.3 ± 2.5 µM | 45.6 ± 4.2 µM | 57.2 ± 4.6 µM |  |  |  |  | 
20 | CC(=NN=c1sc(N=Nc2ccc(C)cc2)c(C)n1C)c1c(O)c2ccccc2oc1=O [Compound 9e, 3-{1-[(3,4-Dimethyl-5-(4-tolyl)azo-3H-thiazol-2-ylidene)-hydrazono]-ethyl}-4-hydroxy-2H-chromen-2-one] | 23.3 ± 1.9 µM | 55.2 ± 5.1 µM | 74.4 ± 5.9 µM |  |  |  |  | 
21 | CCn1c(C)c(N=Nc2ccc(C)cc2)sc1=NN=C(C)c1c(O)c2ccccc2oc1=O [Compound 9f, 3-{1-[(3-Ethyl-4-methyl-5-(4-tolyl)azo-3H-thiazol-2-ylidene)-hydrazono]-ethyl}-4-hydroxy-2H-chromen-2-one] | 17.8 ± 1.1 µM | 40.1 ± 4.7 µM | 82.1 ± 6.1 µM |  |  |  |  | 
22 | COc1cccc2c1C(=O)c1c(O)c3c(c(O)c1C2=O)C[C@@](O)(C(=O)CO)C[C@@H]3O[C@H]1C[C@H](N)[C@H](O)[C@H](C)O1 [Doxorubicin, reference compound] | 16.7 ± 1.5 µM | 21.8 ± 2.9 µM | 63.2 ± 5.8 µM |  |  |  |  | 
